From PubChem
Sampled rows, rich in hits. Any-hit rate of the full collection: about 4.2%.
Ins promoter up – insulin promoter activators in MIN6 cells, imaging, high-content screening, mouse beta cells | AID 1625, 2009 | 190,000 tested, 0.3% active | z-score at 5 µM | MIN6 insulin promoter-GFP reporter; hits give high values;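 active = z-score above 3 at 5 µM with at least 500 cells counted in the well; inconclusive = wells under 500 cells, flagged as cytotoxic or low count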
Autophagy HCS – autophagy modulators in MEF cells, primary screen, imaging, high-content, MEF GFP-LC3; calls only at 10 µM (by protocol); 190,000 tested, 0.98% active; AID 463193, 2010; MEF GFP-LC3 puncta imaging; test concentration mostly 10 µM;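 active = percentage of spot-positive cells more than 3 SD above its plate mean, without a fluorescence outlier flag or 80% toxicity; inconclusive = no clear call, values can overlap the other calls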;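 also: spot-positive cell cutoff set from DMSO-treated cells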
SKKanGAS inh – S. pyogenes SKKanGAS growth inhibitors in kanamycin, primary screen, streptokinase expression inhibitor project, SKKanGAS strain, BacTiter-Glo luminescence; 6 h; inhibition, % at 7.5 µM; 300,000 tested, 1.3% active;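 active = mean replicate score, as percent of positive control median, at least 50; inconclusive = mean below 50 but one replicate at or above 50; inactive = mean and every replicate below 50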;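 also: strain carries kanamycin resistance gene driven by streptokinase promoter and grows in 40 µg/ml kanamycin; loss of luminescence reflects streptokinase promoter inhibition or plain growth inhibition; 0% = median of DMSO wells and 100% = positive control at its reference dose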
Rad51 HR inh – human RAD51 strand exchange inhibitors, primary screen, biochemical, fluorescence; inhibition, % at 10 µM; 200,000 tested, 0.085% active; AID 1385, 2008; hRad51 DNA strand exchange, fluorescence dequenching; DNA repair protein RAD51 homolog 1 (Homo sapiens), Q06609;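 active = inhibition above 40% at the single screening dose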;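 also: 0% = DMSO control wells and 100% = blanks with heterologous ssDNA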
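Material: Human Rad51 nucleoprotein filaments preassembled on unlabelled ssDNA | Also added: Labelled 47-mer dsDNA for strand exchange | Dosing: Single dose, 10 µM final compound | Schedule: 30-min compound preincubation and 15-min exchange, both room temperature | Technique: Fluorescence dequenching at 485/520 nm | Measure: Percent inhibition relative to plate controls and blanks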
WT yeast gro inh – growth inhibition of WT strain, primary screen, mitochondrial fusion inhibitor project, WT and mutant strains, chemical genetic. mitochondrial fusion phenotypic screen. AID 1362, 2008. inhibition, % at 10 µM. 190,000 tested, 2.1% active; in the data active = inhibition above about 58%; tested in S. cerevisiae
KCC2 mod – KCC2 cotransporter modulators, thallium flux, primary screen, cell-based, HEK293 KCC2, FluoZin-2 fluorescence, MLSMR; B-score of Tl+ flux slope (higher = more flux/activation; lower = inhibition) at 10 µM; Solute carrier family 12 member 5 (Homo sapiens), Q9H2X9; 190,000 tested, 2.2% active; KCC2 cells, thallium flux FluoZin-2 fluorescence;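 active = thallium flux slope and its plate-corrected score both differing from the plate sample mean at a set confidence after two filtering rounds, in either direction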;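 also: slope of fluorescence scaled to starting intensity during 10 to 20 s after thallium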
Target sequence (Q9H2X9 whole entry, looked up): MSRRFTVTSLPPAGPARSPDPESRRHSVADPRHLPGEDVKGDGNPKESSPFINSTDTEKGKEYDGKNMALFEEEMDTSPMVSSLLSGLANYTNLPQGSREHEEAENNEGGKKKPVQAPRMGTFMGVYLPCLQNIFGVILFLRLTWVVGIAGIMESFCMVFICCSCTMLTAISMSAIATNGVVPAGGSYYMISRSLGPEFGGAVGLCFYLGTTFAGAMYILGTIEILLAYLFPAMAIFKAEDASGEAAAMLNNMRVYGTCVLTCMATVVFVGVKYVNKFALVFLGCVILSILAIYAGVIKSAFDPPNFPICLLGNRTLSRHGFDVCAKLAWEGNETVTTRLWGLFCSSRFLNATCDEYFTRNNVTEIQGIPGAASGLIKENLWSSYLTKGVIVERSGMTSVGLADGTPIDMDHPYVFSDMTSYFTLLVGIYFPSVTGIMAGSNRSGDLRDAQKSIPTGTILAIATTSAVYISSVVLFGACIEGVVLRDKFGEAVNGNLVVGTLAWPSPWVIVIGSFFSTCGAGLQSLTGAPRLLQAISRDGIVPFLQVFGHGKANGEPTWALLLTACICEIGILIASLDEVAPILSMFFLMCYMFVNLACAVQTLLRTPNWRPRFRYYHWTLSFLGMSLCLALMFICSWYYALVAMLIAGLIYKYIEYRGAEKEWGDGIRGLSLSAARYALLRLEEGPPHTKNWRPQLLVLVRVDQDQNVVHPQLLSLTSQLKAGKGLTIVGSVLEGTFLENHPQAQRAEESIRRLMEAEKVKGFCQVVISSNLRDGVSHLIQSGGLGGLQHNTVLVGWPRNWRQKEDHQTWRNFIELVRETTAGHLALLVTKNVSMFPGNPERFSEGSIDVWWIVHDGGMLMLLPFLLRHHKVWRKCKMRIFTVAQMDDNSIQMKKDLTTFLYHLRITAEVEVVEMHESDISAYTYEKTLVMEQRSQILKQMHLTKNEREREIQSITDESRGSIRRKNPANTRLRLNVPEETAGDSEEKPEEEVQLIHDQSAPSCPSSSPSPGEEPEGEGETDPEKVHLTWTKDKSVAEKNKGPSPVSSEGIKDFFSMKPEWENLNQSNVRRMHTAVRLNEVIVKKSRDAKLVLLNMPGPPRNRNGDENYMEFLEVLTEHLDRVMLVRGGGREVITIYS
KCC2 sec1 – KCC2 modulators in sodium-free buffer, confirmation, cell-based, HEK293 KCC2, thallium flux, secondary assay; FluoZin2 fluorescence; hits give high values; 3,700 tested, 15% active; normalised thallium flux (F/F0 slope) at 10 µM; shares compounds with KCC2 mod;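 active = thallium flux slope above the same plate's solvent-only control mean plus 3 SD; inconclusive = the two replicate wells disagree; inactive = no significant difference from solvent-only control wells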
KCC2 bumet counter – thallium flux persisting under bumetanide in KCC2 cells, confirmation, counter-screen for KCC2 modulator project, cell-based, HEK293 KCC2, FluoZin2, secondary assay 3; shares compounds with KCC2 mod; HEK293-KCC2 + bumetanide/ouabain; hits give high values; normalized thallium flux at 10 µM; 3,700 tested, 49% active; AID 1714, 2009;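 active = thallium entry rate above the same plate's blocked-transporter control wells by more than 3 SD; inconclusive = the two repeat wells disagree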;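 also: raw slope of fluorescence over initial fluorescence between 10 and 20 s after thallium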
KCC2 secondary2 – KCC2 modulators without ouabain present, confirmation, cell-based, HEK293 KCC2, thallium flux, FluoZin2, secondary assay 2 | shares compounds with KCC2 mod | thallium flux FluoZin2 fluorescence; actives lie on both sides; F/F0 rise rate, 10–20 s post-thallium | normalized thallium flux at 10 µM | 3,700 tested, 23% active | AID 1715, 2009;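 active = thallium flux slope more than 3 SD above or below the plate's solvent-only control mean, mostly below; inconclusive = the two repeat wells disagreed; inactive = no significant shift from solvent-only controls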;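 also: raw slope with 0.1% DMSO as baseline and bumetanide as block control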
HEK293 Tl flux – thallium flux modulation in parental HEK cells, confirmation, counter-screen for KCC2 modulator project, cell-based, counterscreen 1. shares compounds with KCC2 mod. HEK293 parental cells, thallium flux FluoZin2, ouabain; baseline-ratio fluorescence slope, 10–20 s after thallium. thallium flux rate (normalised fluorescence) at 10 µM. 3,700 tested, 46% active;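 active = thallium flux rate significantly above the same plate's solvent-only control wells, beyond their mean plus 3 SD; inconclusive = the two replicate wells gave conflicting results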
KCC2 retest ouab – KCC2 inhibitors and activators, ouabain retest, confirmation, HEK-KCC2 cells; shares compounds with KCC2 mod; HEK293-KCC2, thallium flux FluoZin2 fluorescence; bidirectional: low = inhibitor, high = activator; raw Tl+ flux slope (below DMSO = inhibition, above = activation) at 10 µM; 3,700 tested, 48% active; AID 1717, 2009;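 active = thallium flux slope beyond 3 SD from same-plate DMSO control mean in most replicates, usually higher, sometimes lower; inconclusive = repeat tests gave conflicting results; inactive = no significant difference from controls in most replicates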;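 also: slope of initial-normalized fluorescence between seconds 10 and 20 after thallium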
HEK counter2 – native HEK Tl+ uptake effects, second counter-screen – HEK cells, counterscreen 2, counter-screen for KCC2 modulator project, confirmation; 3,700 tested, 33% active; HEK293 parental, thallium flux FluoZin-2 fluorescence slope; thallium flux slope at 10 µM; AID 1718, 2009; shares compounds with KCC2 mod;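 active = thallium flux slope above the same plate's solvent-control mean plus 3 SD in both duplicate wells; inconclusive = duplicate wells that disagreed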;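 also: run without ouabain in cells lacking the KCC2 cotransporter; slope of fluorescence scaled to its starting value between 10 and 20 s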
* hit, by the source's call; i = inactive; ? = inconclusive; . = no result given; + = active, no number.

SMILES	Ins promoter up	Autophagy HCS	SKKanGAS inh	Rad51 HR inh	WT yeast gro inh	KCC2 mod	KCC2 sec1	KCC2 bumet counter	KCC2 secondary2	HEK293 Tl flux	KCC2 retest ouab	HEK counter2
CS(=O)(=O)c1ccccc1-c1nnc(NC(=O)c2ccc3ncsc3c2)o1	.	.	12	.	.	.	.	.	.	.	.	.
O=C(c1ccc(COc2ccccc2Br)o1)N1CCN(c2ccccn2)CC1	-0.19	i	-9	-8	1	-6.5*	?	?	0.032	0.0058*	0.013*	0.011
Cc1cc(C)c(S(=O)(=O)Nc2ccc(O)cc2)c(C)c1	0.23	i	2	2	10	-0.68	.	.	.	.	.	.
Cc1sc2ncnc(SCC#N)c2c1C	0.82	i	-3	4	27	4.5*	0.0061	0.016*	0.032	0.0099*	?	?
O=C(NC(=S)Nc1cc([N+](=O)[O-])ccc1O)c1cccnc1	-0.36	i	24	.	15	-0.096	.	.	.	.	.	.
COc1ccc(-c2nnc(S/C(=C/c3ccc(Cl)cc3)C(=O)O)o2)cc1	2	i	-15	-1	1	-3*	0.0082	0.0055*	0.023*	0.0077	0.016*	0.0099
Clc1ccc(Oc2nc(N3CCOCC3)nc(N3CCOCC3)n2)cc1	-0.24	i	2	3	6	7.6*	0.0091	0.0068	0.03	0.0074	0.021	?
CCNC(=S)N/N=C/c1cccc(/C=N/NC(=S)NCC)c1	-0.89	i	-6	-1	2	-2.3	.	.	.	.	.	.
CCOc1cc(C=O)cc(Br)c1OCC(=O)NCCc1ccccc1	0.15	i	0	6	10	-3.7	.	.	.	.	.	.
CC(=O)c1c(NC(=O)c2ccccc2)[nH]c(-c2ccccc2)nc1=S	.	i	5	0	23	36*	?	0.052*	0.062*	0.052*	0.052*	0.054*
Cc1cc(C(=O)N/N=C/c2ccc(N(C)C)o2)cs1	.	.	3	.	.	.	.	.	.	.	.	.
Cc1cc(C)n(CC(O)Cn2c3ccccc3c3ccccc32)c(=O)n1 (centres undefined)	-0.04	i	8	-2	7	.	.	.	.	.	.	.
CC(/C=C/c1ccccc1)=N\NC(=S)NC(C)C	-0.16	i	-5	10	71*	8*	0.0068	0.018*	0.03	0.017*	?	0.014*
Cc1cc(Oc2ccc(=O)n(C)n2)nc(SCCOc2ccccc2)n1	0.06	.	-3	16	.	-0.24	.	.	.	.	.	.
O=C(NC(=S)N1CCN(c2ccccn2)CC1)c1ccccc1	0.71	i	-6	.	-5	17*	0.0062	0.043*	0.035	0.03*	0.039*	0.019*
Cc1ccc(O)c(C(=O)CC(=O)c2cccc(F)c2)c1	0.09	i	81*	10	66	51*	0.0059	0.05*	0.059*	0.058*	0.055*	0.053*
CCc1ccc(NC(=O)N2CCN(C(=O)C3CCCO3)CC2)cc1 (centres undefined)	.	.	-4	.	.	.	.	.	.	.	.	.
O=C(Nc1cccnc1)c1ccc(COc2ccccc2Cl)o1	-0.95	i	2	-1	2	-8.1*	0.0061	?	0.022*	0.0077	?	0.011
CC(=O)NCC1CCCN(c2nc3nonc3nc2N(C)Cc2ccccc2)C1 (centres undefined)	-1.4	i	5	2	0	-7*	0.0098	0.0065	0.029*	0.0044	0.016*	0.012
CN(NC(=O)/C=C/C(=O)O)c1ncc(C(F)(F)F)cc1Cl	-0.15	i	-6	11	-9	0.12	.	.	.	.	.	.
O=C(NC(=S)NC1CCCC1)c1ccccc1Br	-0.15	i	18	9	27	8.8*	0.013*	0.055*	0.037	0.022*	?	0.015*
O=C(Oc1ccc(Cl)c2ccccc12)N1CCCCC1	.	i	9	8	15	-0.0062	.	.	.	.	.	.
Cc1cc(OC(C)C(=O)N2C[C@H]3C[C@@H](C2)c2cccc(=O)n2C3)c2c(C)c(C)c(=O)oc2c1 (some centres undefined)	.	.	-1	.	.	.	.	.	.	.	.	.
Cn1cnnc1SCC(=O)c1cc2ccccc2o1	-1.5	i	-2	1	-4	0.8	.	.	.	.	.	.
Cc1ccc(Cn2c(=N)c(C(=O)NCc3ccco3)cc3c(=O)n4ccccc4nc32)cc1	.	i	4	.	16	5.7*	0.0053	?	?	0.0055*	0.018	0.0098
O=C(NC(=S)Nc1ccccc1)c1cncc(C#Cc2ccccc2)c1	-0.12	.	0	-9	.	24*	?	0.023*	0.029	0.01*	0.039*	?
COc1ccc(N/C(N)=N/c2nc(CSc3ccc(C)cc3)cc(=O)[nH]2)cc1	.	i	1	-1	80*	.	0.015	0.004	0.031	0.0076	0.015	0.011
CC(C)CC(=O)Nc1ccc(C(=O)COC(=O)C2CCC2)cc1	.	.	-7	.	.	.	.	.	.	.	.	.
